From ChEMBL document CHEMBL1136989, “Targeting human gastrointestinal stromal tumor cells with a quadruplex-binding small molecule” (J Med Chem, 2009)
Calls of active or inactive are those of the source. The rule behind the calls is not given here.

How the values were obtained:
[1] = Cytotoxicity against human GIST48 cells assessed as effect on cell viability after 3 to 6 days by luciferase based luminescence assay; format: functional
In short: (§1)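 CellTiter-Glo luciferase/ATP luminescence viability read-out. Cells plated at 10,000–30,000 per well and grown overnight in serum-containing medium, then dosed for 3 to 6 days alongside a water-solvent control. Signal normalized to control; each point in triplicate. GIST882, GISTT1 and LMS04 were grown in RPMI 1640 with 15% FBS. GIST48 and GIST48B were grown in F10 with 15% FBS, mito+ serum extender and bovine pituitary extract.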

[2] = test system: MCF7; test: Antiproliferative activity against human MCF7 cells after 96 hrs by SRB assay; format: functional, cell-based; settings: MCF7, 96 h
In short: (§2)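 Sulforhodamine B assay after 96 hr continuous drug exposure; IC50 in μM taken as the mean of triplicate experiments. GIST882 cells were kept in RPMI 1640 with 15% FBS. HT-29 and MCF-7 were kept in DMEM with 10% FBS, and HGC-27 in MEM with 10% FBS.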

[3] = test system: Nucleic Acid; test: Stabilization of synthetic duplex DNA assessed as melting temperature by FRET assay; format: nucleic-acid assay
In short: (§3)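 FRET melting of FAM/TAMRA dual-labelled oligonucleotides, annealed at 90°C in 60 mM K+ cacodylate buffer pH 7.4. Final conditions: 200 nM DNA and 500 nM ligand. Fluorescence read at 0.5°C steps from 30 to 100°C, ramping 1°C/min, with excitation 450–495 nm and emission 515–545 nm. Tm taken as the derivative maximum; ΔTm given relative to ligand-free control.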

[4] = molecular target: Mast/stem cell growth factor receptor Kit (Homo sapiens) (UniProt P10721); test: Reduction in KIT mRNA expression in human GIST882 cells after 24 hrs; format: functional, cell-based
Mast/stem cell growth factor receptor Kit (Homo sapiens), sequence (P10721 whole entry): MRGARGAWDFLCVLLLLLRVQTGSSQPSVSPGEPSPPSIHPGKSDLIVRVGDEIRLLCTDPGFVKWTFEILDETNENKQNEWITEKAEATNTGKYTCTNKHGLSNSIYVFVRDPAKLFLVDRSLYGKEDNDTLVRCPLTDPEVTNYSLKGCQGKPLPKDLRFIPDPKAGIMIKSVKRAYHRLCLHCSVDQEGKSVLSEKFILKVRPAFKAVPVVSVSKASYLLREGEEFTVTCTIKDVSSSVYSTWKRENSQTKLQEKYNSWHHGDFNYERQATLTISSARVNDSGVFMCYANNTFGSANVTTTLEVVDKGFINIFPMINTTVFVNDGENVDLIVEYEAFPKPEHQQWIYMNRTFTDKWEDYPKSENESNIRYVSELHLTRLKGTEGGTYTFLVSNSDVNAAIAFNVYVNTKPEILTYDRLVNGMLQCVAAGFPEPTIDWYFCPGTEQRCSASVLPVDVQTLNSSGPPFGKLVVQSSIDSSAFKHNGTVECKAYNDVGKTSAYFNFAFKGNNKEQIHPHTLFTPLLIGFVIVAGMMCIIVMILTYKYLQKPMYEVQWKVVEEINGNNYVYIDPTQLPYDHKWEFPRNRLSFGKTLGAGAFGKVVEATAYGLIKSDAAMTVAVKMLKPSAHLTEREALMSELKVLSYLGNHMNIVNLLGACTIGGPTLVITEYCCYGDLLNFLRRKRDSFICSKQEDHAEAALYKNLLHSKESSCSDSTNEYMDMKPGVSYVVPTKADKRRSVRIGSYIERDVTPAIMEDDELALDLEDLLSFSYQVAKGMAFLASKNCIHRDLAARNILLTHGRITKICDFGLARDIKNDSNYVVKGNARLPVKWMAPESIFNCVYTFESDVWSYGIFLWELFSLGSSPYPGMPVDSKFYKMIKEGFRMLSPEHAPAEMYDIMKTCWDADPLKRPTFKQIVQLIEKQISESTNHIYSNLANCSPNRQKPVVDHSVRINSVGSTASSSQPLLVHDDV
In short: (§4)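 GIST882 cells (1×10^6) exposed to drug for 24 hr. Total RNA extracted, and 250 ng used for one-step RT-PCR of KIT, MYC, hTERT and N-RAS. Band levels normalized to GAPDH and to untreated control.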

[5] = Antiproliferative activity against human GIST882 cells after 96 hrs by SRB assay; format: functional, cell-based; settings: GIST882, 96 h; in short: as §2
[6] = test system: Nucleic Acid; test: Stabilization of human G4-KIT1 DNA quadruplex assessed as melting temperature by FRET assay; format: nucleic-acid assay; in short: as §3
[7] = test system: Nucleic Acid; test: Stabilization of human G4-KIT2 DNA quadruplex assessed as melting temperature by FRET assay; format: nucleic-acid assay; in short: as §3
[8] = test system: HGC-27; test: Antiproliferative activity against human HGC27 cells after 96 hrs by SRB assay; format: functional, cell-based; settings: HGC-27, 96 h; in short: as §2
[9] = test system: Nucleic Acid; test: Stabilization of human G4-telomeric quadruplex assessed as melting temperature by FRET assay; format: nucleic-acid assay; in short: as §3
[10] = test system: HT-29; test: Antiproliferative activity against human HT-29 cells after 96 hrs by SRB assay; format: functional, cell-based; settings: HT-29, 96 h; in short: as §2
[11] = molecular target: Mast/stem cell growth factor receptor Kit (Homo sapiens) (UniProt P10721); test: Reduction in KIT protein expression in human GIST882 cells after 24 hrs by Western blot; format: functional, cell-based
In short: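 GIST882 cells (RPMI 1640 + 15% FBS) exposed 24 hr to 0.5 or 1 µM test compound, or imatinib at 5 and 10 µM. Lysates protein-quantified by Bradford, then electrophoresed and immunoblotted for total KIT, with actin blot as loading control; vehicle-treated cells as reference.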

[12] = Reduction in MYC mRNA expression in human GIST882 cells after 24 hrs; format: functional, cell-based; parameters: scale not given: the % may be the effect or the level left; in short: as §4
[13] = test system: GIST882; test: Antiproliferative activity against human GIST882 cells at 0.25 uM after 1 week; format: functional, cell-based
In short: (§5)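 Long-term proliferation of GIST882 cells under continuous exposure for three weeks at 0.1, 0.25 or 0.5 μM. Growth followed as cumulative population doublings relative to an untreated control arm.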

[14] = test system: GIST882; test: Cytotoxicity against human GIST882 cells assessed as growth inhibition at 0.5 uM after 1 week; format: functional, cell-based; in short: as §5
[15] = Reduction in telomerase mRNA expression in human GIST882 cells after 24 hrs; format: functional, cell-based; in short: as §4
[16] = test system: GIST882; test: Antiproliferative activity against human GIST882 cells at 0.1 uM after 2 weeks; format: functional, cell-based; in short: as §5
[17] = Reduction in N-RAS mRNA expression in human GIST882 cells after 24 hrs; format: functional, cell-based; in short: as §4
[18] = molecular target: Telomerase reverse transcriptase (Homo sapiens) (UniProt O14746); test: Inhibition of telomerase in human GIST882 cells at 0.5 uM by TRAP-LIG assay; format: cell-based
Telomerase reverse transcriptase (Homo sapiens), sequence (O14746 whole entry): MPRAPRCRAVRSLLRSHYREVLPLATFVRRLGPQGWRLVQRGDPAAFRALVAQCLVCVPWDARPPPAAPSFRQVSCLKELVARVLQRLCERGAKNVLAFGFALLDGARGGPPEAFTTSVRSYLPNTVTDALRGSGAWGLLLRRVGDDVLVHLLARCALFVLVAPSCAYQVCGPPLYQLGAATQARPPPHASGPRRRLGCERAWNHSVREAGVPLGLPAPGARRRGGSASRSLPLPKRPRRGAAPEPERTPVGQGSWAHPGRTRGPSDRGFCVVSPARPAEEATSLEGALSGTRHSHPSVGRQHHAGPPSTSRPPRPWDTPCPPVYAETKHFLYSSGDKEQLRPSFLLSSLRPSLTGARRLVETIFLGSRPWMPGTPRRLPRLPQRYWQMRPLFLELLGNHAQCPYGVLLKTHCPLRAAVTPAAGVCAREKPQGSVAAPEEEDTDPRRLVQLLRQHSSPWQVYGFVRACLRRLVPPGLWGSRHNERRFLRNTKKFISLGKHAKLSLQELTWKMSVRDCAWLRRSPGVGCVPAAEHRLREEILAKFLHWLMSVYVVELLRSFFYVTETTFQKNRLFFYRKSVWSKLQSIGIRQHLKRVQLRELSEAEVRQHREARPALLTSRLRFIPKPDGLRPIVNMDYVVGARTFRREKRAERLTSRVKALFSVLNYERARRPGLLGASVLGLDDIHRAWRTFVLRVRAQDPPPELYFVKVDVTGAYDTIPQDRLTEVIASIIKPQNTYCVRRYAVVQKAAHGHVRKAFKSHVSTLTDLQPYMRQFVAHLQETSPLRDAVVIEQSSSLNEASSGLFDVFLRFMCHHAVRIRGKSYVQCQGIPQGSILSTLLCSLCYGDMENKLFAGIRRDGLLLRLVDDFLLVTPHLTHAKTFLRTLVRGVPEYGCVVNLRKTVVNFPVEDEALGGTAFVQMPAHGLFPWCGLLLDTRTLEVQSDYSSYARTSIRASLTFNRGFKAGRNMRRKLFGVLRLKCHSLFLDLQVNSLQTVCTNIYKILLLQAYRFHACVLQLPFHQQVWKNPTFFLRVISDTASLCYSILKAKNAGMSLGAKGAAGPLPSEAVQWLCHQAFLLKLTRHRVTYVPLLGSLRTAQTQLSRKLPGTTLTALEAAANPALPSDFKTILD
In short: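 TRAP-LIG assay on GIST882 cells treated for one week. Cell protein extract in CHAPS lysis buffer was elongated with TS primer in TRAP buffer at 30°C for 10 min, then purified. A second PCR with ACX/TS primers ran 35 cycles. Products were run on 12% PAGE and stained with SYBR green. Ladder intensity was normalized to an untreated-protein positive control after negative-control background subtraction.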

[19] = test system: GIST882; test: Antiproliferative activity against human GIST882 cells at 0.5 uM after 1 week; format: functional, cell-based; in short: as §5
[20] = test system: GISTT1; test: Cytotoxicity against human GISTT1 cells assessed as effect on cell viability after 3 to 6 days by luciferase based luminescence assay; format: functional; in short: as §1
[21] = molecular target: Mast/stem cell growth factor receptor Kit (Homo sapiens) (UniProt P10721); test: Reduction in KIT mRNA expression in human GIST882 cells at 1 uM after 24 hrs relative to GAPDH level; format: functional, cell-based; parameters: scale not given: the % may be the effect or the level left; in short: as §4
[22] = test system: GIST882; test: Cytotoxicity against human GIST882 cells assessed as effect on cell viability after 3 to 6 days by luciferase based luminescence assay; format: functional; in short: as §1
[23] = test system: GIST48B; test: Cytotoxicity against human GIST48B cells assessed as effect on cell viability after 3 to 6 days by luciferase based luminescence assay; format: functional; in short: as §1
[24] = species: Homo sapiens; test: Cytotoxicity against human LMSO4 cells assessed as effect on cell viability after 3 to 6 days by luciferase based luminescence assay; format: functional; in short: as §1
[25] = molecular target: Mast/stem cell growth factor receptor Kit (Homo sapiens) (UniProt P10721); test: Reduction in KIT protein expression in human GIST882 cells at 1 uM after 24 hrs by Western blot; format: functional, cell-based
In short: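 GIST882 cells treated for 24 hr, compound at 0.5 or 1 μM and imatinib at 5 or 10 μM. Lysate protein measured by Bradford, then electrophoresis and immunoblotting for total KIT with an actin loading control.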

[26] = test system: GIST882; test: Cytotoxicity against human GIST882 cells assessed as growth inhibition at 0.25 uM after 1 week; format: functional, cell-based; in short: as §5

SMILES | IC50 [1] | IC50 [2] | ΔTm [3] | Activity [4] | IC50 [5] | ΔTm [6] | ΔTm [7] | IC50 [8] | ΔTm [9] | IC50 [10] | Activity [11] | other results
Cc1ccc(NC(=O)c2ccc(CN3CCN(C)CC3)cc2)cc1Nc1nccc(-c2cccnc2)n1 [IMATINIB] | 18700 nM | 11500 nM | 0.1 °C | inactive | 1700 nM | 0.2 °C | 0.2 °C | 2400 nM | 0.2 °C | 60 nM |  | 
C[n+]1ccc(-c2c3nc(c(-c4cc[n+](C)cc4)c4ccc([nH]4)c(-c4cc[n+](C)cc4)c4ccc([nH]4)c(-c4cc[n+](C)cc4)c4nc2C=C4)C=C3)cc1 [TMPYP4] |  | 6100 nM | 8.7 °C | inactive | 13200 nM | 11.1 °C | 21.6 °C | 2700 nM | 27.8 °C | 4500 nM | inactive | 
CN(C)c1ccc(Nc2c3ccc(NC(=O)CCN4CCCC4)cc3nc3cc(NC(=O)CCN4CCCC4)ccc23)cc1 |  | 2200 nM | 7.2 °C | inactive | > 25000 nM | 6.5 °C | 18.5 °C | 2600 nM | 21.6 °C | 2700 nM | inactive | 
O=C1c2cc(NCCN3CCCC3)c3c4c(cc(NCCN5CCCC5)c(c24)C(=O)N1CCN1CCCC1)C(=O)N(CCN1CCCC1)C3=O | 500 nM | 20 nM | 5.7 °C | Dose-dependent effect | 1600 nM | 11.2 °C | 29 °C | 40 nM | 28.7 °C | 30 nM |  | Activity [12]: 25%; Activity [13]: Active; Activity [14]: Active; Activity [15]: Active; Activity [16]: Active; Activity [17]: inactive; Activity [18]: Active; Activity [19]: Active; Activity [20]: Active; Activity [21]: 90%; Activity [22]: Active; Activity [23]: inactive; Activity [24]: inactive; Activity [25]: Active; Activity [26]: Active
